{
  "source": "ChEMBL document CHEMBL1138317",
  "about": "“Antibacterial oxazolidinones possessing a novel C-5 side chain. (5R)-trans-3-[3-Fluoro-4- (1-oxotetrahydrothiopyran-4-yl)phenyl]-2- oxooxazolidine-5-carboxylic acid amide (PF-00422602), a new lead compound” (J Med Chem, 2007)",
  "key": {"[1]": {"tested_on": "Moraxella catarrhalis", "test": "Antibacterial activity against Moraxella catarrhalis by microbroth technology", "type": "functional", "summary_of_the_method": "(§1)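 MIC determined by broth microdilution, reported in µg/mL.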"}, "[2]": {"tested_on": "Staphylococcus aureus", "test": "Antibacterial activity against Staphylococcus aureus UC76 in po dosed CD1 mouse systemic infection model assessed as mortality after 7 days", "type": "functional"}, "[3]": {"tested_on": "Staphylococcus aureus", "test": "Antibacterial activity against levofloxacin-oxacillin-resistant Staphylococcus aureus UC76 SA1 by micro-broth technology", "type": "functional", "summary_of_the_method": "(§2)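 Drug-resistant panel strains (levofloxacin/oxacillin-resistant S. aureus, levofloxacin/penicillin-resistant S. pneumoniae, vancomycin-resistant E. faecalis and E. faecium). Broth microdilution MIC in µg/mL; value reported as MIC90 across the strains of each resistant group.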"}, "[4]": {"test": "Bioavailability in Sprague-Dawley rat at 20 mg/kg, po", "type": "ADME, organism-based", "details": "Sprague-Dawley, in vivo"}, "[5]": {"tested_on": "Enterococcus faecium", "test": "Antibacterial activity against vancomycin-resistant Enterococcus faecium by micro-broth technology", "type": "functional", "summary_of_the_method": "as §2"}, "[6]": {"test": "Volume of distribution at steady state in Sprague-Dawley rat at 10 mg/kg, iv", "type": "ADME, organism-based", "parameters": "dose 10 mg/kg, route intravenous", "details": "in vivo, read-out: Vdss"}, "[7]": {"biological_target": "T1, Amine oxidase [flavin-containing] A (Homo sapiens, UniProt P21397)", "T1 sequence (P21397 whole entry)": "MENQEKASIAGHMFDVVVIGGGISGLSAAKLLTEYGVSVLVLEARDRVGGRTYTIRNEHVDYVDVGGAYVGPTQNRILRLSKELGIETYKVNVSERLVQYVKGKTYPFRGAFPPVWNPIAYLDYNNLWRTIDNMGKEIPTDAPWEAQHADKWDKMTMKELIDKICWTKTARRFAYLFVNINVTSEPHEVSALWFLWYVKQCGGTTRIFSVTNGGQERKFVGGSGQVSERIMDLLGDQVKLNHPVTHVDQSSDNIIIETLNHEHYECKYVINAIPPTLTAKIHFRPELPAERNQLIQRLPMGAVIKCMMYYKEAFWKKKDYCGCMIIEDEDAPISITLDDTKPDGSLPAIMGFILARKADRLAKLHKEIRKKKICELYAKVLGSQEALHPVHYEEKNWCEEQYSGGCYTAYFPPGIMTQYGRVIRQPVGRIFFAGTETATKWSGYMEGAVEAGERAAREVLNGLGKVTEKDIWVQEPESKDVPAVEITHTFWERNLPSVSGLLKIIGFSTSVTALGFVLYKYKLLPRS", "test": "Inhibition of human recombinant MAOA"}, "[8]": {"test": "AUC in Sprague-Dawley rat at 20 mg/kg, po", "type": "ADME, organism-based, Plasma", "parameters": "dose 20 mg/kg, route oral", "details": "Sprague-Dawley, plasma"}, "[9]": {"tested_on": "Escherichia coli", "test": "Inhibition of protein synthesis in Escherichia coli by cell-free transcription-translation assay", "type": "functional", "summary_of_the_method": "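E. coli cell-free coupled transcription/translation run in microtiter format with a luciferase reporter; luminescence was the read-out for protein synthesis.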"}, "[10]": {"test": "Clearance in Sprague-Dawley rat at 10 mg/kg, iv", "type": "ADME, organism-based", "parameters": "dose 10 mg/kg, route intravenous", "details": "in vivo"}, "[11]": {"test": "Half life in Sprague-Dawley rat at 20 mg/kg, po", "type": "ADME, organism-based", "parameters": "dose 20 mg/kg, route oral", "details": "in vivo"}, "[12]": {"tested_on": "Haemophilus influenzae", "test": "Antibacterial activity against Haemophilus influenzae by micro-broth technology", "type": "functional", "summary_of_the_method": "as §1"}, "[13]": {"tested_on": "Enterococcus faecalis", "test": "Antibacterial activity against vancomycin-resistant Enterococcus faecalis MGH2 EF1 by microbroth technology", "type": "functional", "summary_of_the_method": "as §2"}, "[14]": {"test": "Cmax in Sprague-Dawley rat at 20 mg/kg, po", "type": "ADME, organism-based", "parameters": "dose 20 mg/kg, route oral", "details": "in vivo"}, "[15]": {"tested_on": "Streptococcus pneumoniae", "test": "Antibacterial activity against levofloxacin-penicillin-resistant Streptococcus pneumoniae SV1 SP3 by microbroth technology", "type": "functional", "summary_of_the_method": "as §2"}},
  "data": [
    {"smiles": "NC(=O)[C@H]1CN(c2ccc(C3CCS(=O)(=O)CC3)c(F)c2)C(=O)O1", "values": [
      {"measurement": "MIC", "setting": "[1]", "result": "> 8", "unit": "µg/mL"},
      {"measurement": "PD50", "setting": "[2]", "result": 2.1, "unit": "mg/kg"},
      {"measurement": "MIC90", "setting": "[3]", "result": 2, "unit": "µg/mL"},
      {"measurement": "bioavailability", "setting": "[4]", "result": 40, "unit": "%"},
      {"measurement": "MIC90", "setting": "[5]", "result": 4, "unit": "µg/mL"},
      {"measurement": "Vd", "setting": "[6]", "result": 1.11, "unit": "L/kg"},
      {"measurement": "IC50", "setting": "[7]", "result": 105, "unit": "µM"},
      {"measurement": "AUC", "setting": "[8]", "result": 8620, "unit": "ng·h/mL"},
      {"measurement": "IC50", "setting": "[9]", "result": 5.89, "unit": "µM"},
      {"measurement": "clearance", "setting": "[10]", "result": 12.9, "unit": "mL/min/kg"},
      {"measurement": "half-life", "setting": "[11]", "result": 1.58, "unit": "h"},
      {"measurement": "MIC", "setting": "[12]", "result": "> 8", "unit": "µg/mL"},
      {"measurement": "MIC90", "setting": "[13]", "result": 2, "unit": "µg/mL"},
      {"measurement": "Cmax", "setting": "[14]", "result": 1880, "unit": "ng/mL"},
      {"measurement": "MIC90", "setting": "[15]", "result": 2, "unit": "µg/mL"}
    ]}
  ]
}
